Laboratory results taken from ChEMBL document CHEMBL3228003, “Synthesis of angiotensin II analogues by incorporating beta-homotyrosine or beta-homoisoleucine residues” (J Med Chem, 1979).

Experiments:
[1] = Stability of the compound assessed as microsomal leucine aminopeptidase (unknown origin)-mediated liberation of aspartic acid from position 1 after 5 mins by TLC analysis
[2] = Stability of the compound assessed as beef pancreas alpha-chymotrypsin-mediated drug degradation into 2 tetrapeptides after 15 to 20 mins by TLC analysis; assay type: ADME, Bos taurus; conditions: cattle, isolated protein
How it was run: (§1)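 Peptide (5 mg) in 0.5 mL of 0.1 mol ammonium acetate buffer, pH 7.5, was incubated at 37 °C with 0.4 mg of thrice-crystallized bovine pancreatic α-chymotrypsin suspended in buffer. The reaction was stopped with acetic acid, the mixture lyophilized, and fragments checked by TLC on cellulose in suitable solvents.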

[3] = Stability of the compound assessed as microsomal leucine aminopeptidase (unknown origin)-mediated liberation of sarcosine, arginine and valine after 2 hrs by TLC analysis; assay type: ADME, Homo sapiens
How it was run: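 Peptide (2 mg) in 0.4 mL of 0.5 mol Tris, pH 8.5, plus 0.1 mL of 0.025 mol MnCl2, was incubated at 37 °C with 0.2 mg of microsomal leucine aminopeptidase (25 units/1.83 mg). Acetic acid was added and the mixture lyophilized. Liberated amino acids were detected by TLC and amino acid analysis.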

Rattus norvegicus [4] = species on record: Rattus norvegicus; experiment: Effect on pressor activity in vagotomized and ganglion-blocked rat assessed as duration of action; assay type: functional
How it was run: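 Single-injection pressor test in vagotomized, ganglion-blocked rats. Duration of action runs from peptide injection until blood pressure returns to control values.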

Rattus norvegicus [5] = species on record: Rattus norvegicus; experiment: Effect on pressor activity in vagotomized and ganglion-blocked rat assessed as duration of action relative to angiotensin 2; assay type: functional
How it was run: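 Vagotomized, ganglion-blocked rats received single injections. Duration of action, timed from injection until blood pressure returns to control levels, is compared against an equipressor dose of angiotensin II given by the same procedure.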

Rattus norvegicus [6] = species on record: Rattus norvegicus; experiment: Effect on pressor activity in vagotomized and ganglion-blocked rat relative to angiotensin 2; assay type: functional
How it was run: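 Pressor response was measured in vagotomized, ganglion-blocked rats by the single-injection procedure. Activity is expressed as a percentage of the pressor activity of angiotensin II, with n injections per value.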

[7] = Stability of the compound assessed as beef pancreas alpha-chymotrypsin-mediated drug degradation up to 3 hrs by TLC analysis; assay type: ADME, Bos taurus; conditions: cattle, isolated protein
How it was run: as §1

Structure (SMILES)	Stability [1]	Stability [2]	Stability [3]	Time (Rattus norvegicus [4])	Time (Rattus norvegicus [5])	Activity (Rattus norvegicus [6])	Stability [7]
CC[C@H](C)[C@H](NC(=O)[C@H](Cc1ccc(O)cc1)NC(=O)[C@@H](NC(=O)[C@H](CCCNC(=N)N)NC(=O)[C@@H](N)CC(=O)O)C(C)C)C(=O)N[C@@H](Cc1cnc[nH]1)C(=O)N1CCC[C@H]1C(=O)N[C@@H](Cc1ccccc1)C(=O)O [ANGIOTENSIN II]	Unstable	Unstable					
CC[C@H](C)[C@H](NC(=O)[C@H](Cc1ccc(O)cc1)NC(=O)[C@@H](NC(=O)[C@H](CCCNC(=N)N)NC(=O)CNC)C(C)C)C(=O)N[C@@H](Cc1cnc[nH]1)C(=O)N1CCC[C@H]1C(=O)N[C@@H](Cc1ccccc1)C(=O)O			Stable				
CC[C@H](C)[C@@H](CC(=O)N[C@@H](Cc1cnc[nH]1)C(=O)N1CCC[C@H]1C(=O)N[C@@H](Cc1ccccc1)C(=O)O)NC(=O)[C@H](Cc1ccc(O)cc1)NC(=O)[C@@H](NC(=O)[C@H](CCCNC(=N)N)NC(=O)CNC)C(C)C			Stable	4.7 min	5.3 min	29.2%	Stable
CC[C@H](C)[C@H](NC(=O)C[C@H](Cc1ccc(O)cc1)NC(=O)[C@@H](NC(=O)[C@H](CCCNC(=N)N)NC(=O)CNC)C(C)C)C(=O)N[C@@H](Cc1cnc[nH]1)C(=O)N1CCC[C@H]1C(=O)N[C@@H](Cc1ccccc1)C(=O)O			Stable	5.5 min	5.2 min	1.98%	Stable
CC[C@H](C)[C@@H](CC(=O)N[C@@H](Cc1cnc[nH]1)C(=O)N1CCC[C@H]1C(=O)N[C@@H](Cc1ccccc1)C(=O)O)NC(=O)[C@H](Cc1ccc(O)cc1)NC(=O)[C@@H](NC(=O)[C@H](CCCNC(=N)N)NC(=O)[C@@H](N)CC(=O)O)C(C)C	Unstable			6.7 min	6.3 min	2.82%	Stable
